Screens: PubChem BioAssay, several laboratories
Sampled rows, rich in hits. Any-hit rate of the full collection: about 2.1%.
L929 necroptosis – L929 zVAD cell death inhibition | L929 zVAD necroptosis rescue, ATP luminescence, 24 h; with zVAD 60 µM | viability rescue, % at 10 µM | actives 0.38% (n = 220,000) | AID 1377;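 active = activation, scaled between plate controls, above about 75%, limit read from the data; inactive = activation under that limit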;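 also: 0% = zVAD with DMSO and 100% = DMSO alone without zVAD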
RBBP9 inh – blocks human serine hydrolase RBBP9 | recombinant RBBP9, FP-Rh probe fluorescence polarization | inhibition, % at 7.94 µM | actives 0.2% (n = 220,000);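 active = inhibition above the campaign mean of all tested compounds plus 3 SD, cut at about 14% in these data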;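 also: plate controls were DMSO wells with RBBP9 for no effect and wells lacking RBBP9 protein for full effect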
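Test system: recombinant human RBBP9; Timing: 30 min then 45 min, 25 °C; Detection: fluorescence polarization; Control set: RBBP9 with DMSO as uninhibited control, no-protein wells as full inhibition; Compound dosing: one concentration, 7.94 µM nominal, 0.794% DMSO; Probe or stimulus: FP-Rh activity-based probe, 375 nM before mixing.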
Pf gametocyte – kills late stage P. falciparum gametocytes; P. falciparum stage V gametocytes, ATP luminescence, 24 h; inhibition, % at 10.9 µM; actives 0.065% (n = 150,000);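 active = inhibition above the mean plus 3 SD of compounds within the control limits, set per campaign, cut at about 38% in these data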;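 also: 0% = DMSO wells and 100% = medium only without gametocytes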
TNF necrop inh – blocks TNF-alpha induced death of Jurkat FADD-/- cells; Jurkat FADD-/- TNF necroptosis rescue, ATP luminescence, 24 h; 0 = TNF only, 100 = no-TNF cells; activation (protection from cell death), % at 10 µM; actives 0.068% (n = 220,000); AID 463075;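 active = activation, meaning protection from cell death, of at least 50% relative to plate controls; inactive = activation below 50%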;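 also: necroptosis triggered by 40 ng/mL TNF-alpha added together with compound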
Wee1 degr inh – blocks degradation of human Wee1 kinase; P30291; HeLa Luc-Wee1K328M stability, luciferase luminescence; 100% = proteasome inhibitor MG132 effect; reporter increase, % at 5 µM; actives 1.2% (n = 220,000);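 active = activation above the mean of all tested compounds plus 3 SD, set per screening run, cut at about 8.8% in these data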;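 also: cells exposed to compound for 20 h before luminescence read; 0% = DMSO alone and 100% = MG132 at 30 µM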
Calpain2 inh – inhibitors of pig calpain II | actives 0.37% (n = 220,000) | inhibition, % at 16 µM | AID 1236 | purified calpain II, fluorogenic peptide substrate, 30 min;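 active = inhibition above about 50%, limit read from the data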
Wee1 stab conf – human Wee1 degradation inhibition, confirmation. shares compounds with Wee1 degr inh. HeLa Luc-Wee1K328M degradation, luminescence; vehicle 0%, proteasome-blocked wells 100%. activation, % at 5 µM. actives 4% (n = 1,100); in the data active = activation above about 8.9%
Starred values were filed as active, the others as inactive; / = no result given.

SMILES | L929 necroptosis | RBBP9 inh | Pf gametocyte | TNF necrop inh | Wee1 degr inh | Calpain2 inh | Wee1 stab conf
Cc1cc(NC(=O)COC(=O)C(Cc2ccccc2)NC(=O)c2ccco2)no1 (stereo not drawn) | 1 | -5 | / | 7 | 21* | 13 | -2
CN(Cc1cc2ccccc2[nH]c1=O)S(C)(=O)=O | 0 | 1 | 5 | 2 | 13* | 9 | -1
CCOC(=O)c1ccc2ncc(C(=O)OCC)c(NCCN(C)C)c2c1 | 28 | -1 | / | 1 | 21* | / | 1
Cc1nn(Cc2ccccc2)c(C)c1NC(=O)CSc1nc2sc3c(c2c(=O)n1C)CCC3 | -1 | -6 | / | 0 | 3 | / | /
CCc1ccc(-c2cnc3nc[nH]c(=O)c3n2)cc1 | / | / | -41 | / | / | / | /
Cc1ccc2nc(N(CCCN(C)C)C(=O)c3cc4ccccc4oc3=O)sc2c1 | 0 | -9 | / | 5 | 15* | 7 | -2
Cc1cccc(S(=O)(=O)Nc2nc3ccccc3nc2Nc2ccc3c(c2)OCO3)c1 | 2 | 0 | 21 | -1 | 6 | 26 | /
COc1ccc(NC(=O)CCN2C(=O)C3C4CCC(C4)C3C2=O)cc1 (stereo not drawn) | 1 | -15 | -2 | 3 | 12* | 16 | 3
O=C(Nc1cc(-c2ccccc2)nn1-c1ccccc1)c1ccccc1F | / | / | -10 | / | / | / | /
Cc1cc(N)n(-c2ccc3ccccc3c2)n1 | 0 | 7 | 9 | -19 | 2 | 8 | /
O=C(C1=C[C@H](C2CCCCC2)C[C@H](OCCCCO)O1)N1CCN(Cc2ccccc2)CC1 | 0 | -1 | 0 | 0 | -2 | 6 | /
O=[N+]([O-])c1ccccc1S(=O)(=O)N1CCCCC1 | -1 | -5 | -17 | -1 | -2 | 19 | /
Cc1ccc2c(c1)Oc1ccccc1C=C2C(=O)O | 4 | -4 | 2 | 0 | -3 | -27 | /
NC(N)=NS(=O)(=O)c1ccc(N)cc1 | 61 | -4 | / | 1 | 11* | -19 | 1
O=C(NNC(=S)Nc1cccc(C(F)(F)F)c1)c1ccccc1Cl | 1 | -1 | -2 | 0 | 12* | -21 | 5
CCC(C)/C(C)=N/NC(=O)c1cn(-c2ccccc2)nc1-c1ccccc1 (stereo not drawn) | 2 | -16 | 19 | 0 | -1 | 10 | /
CC(=O)/C(N=Nc1c(C)n(C)n(-c2ccccc2)c1=O)=C(\C)O | -1 | 4 | -18 | 0 | -2 | 7 | /
Cc1ccc(N(CC(=O)N/N=C/c2cc(C)n(-c3ccccc3C)c2C)S(C)(=O)=O)cc1 | 0 | -1 | / | 5 | 12* | -45 | -1
NCCOc1ccccc1OCCN | 1 | 2 | 16 | -1 | 12* | -20 | 0
Cc1ccc2nc(SCC(=O)NCC3CCCO3)c(C#N)cc2c1 (stereo not drawn) | 0 | -7 | / | -2 | 12* | -39 | 3
CCOc1ccc(/C=N/NC(=O)Cc2cccs2)cc1 | 0 | -7 | 0 | 0 | 14* | -5 | 0
C=CCNc1nc(Cl)nc(Nc2ccc(OC)cc2)n1 | 2 | -8 | / | -4 | -1 | 38 | /
Cc1ccc2c(Cl)c(C)c(N3CCOCC3)nc2n1 | / | / | 5 | / | / | / | /
COc1cc(NS(=O)(=O)c2ccc(NC(=S)NC(=O)c3sc4cc(F)ccc4c3Cl)cc2)nc(OC)n1 | 2 | -3 | -29 | 0 | -3 | 20 | /
Cc1ccc(/C=C/C(=O)Nc2ccc(Oc3ccccc3)cc2)o1 | 1 | -6 | -5 | 0 | 15* | 23 | 2
COC(=O)c1ccc(-n2nnnc2SCC(=O)Nc2ccccc2C(=O)OC)cc1 | 0 | -1 | 5 | -4 | 5 | -9 | /
COc1ccc(Cn2c(=O)[nH]c3cc(C(=O)NCCCN4CCCCCC4)ccc3c2=O)cc1 | 2 | -11 | 14 | -1 | -3 | -2 | /
NC(=O)C1=C[C@H](c2ccc(Br)cc2)C[C@H](OCc2ccc(CO)cc2)O1 | 0 | 4 | / | 2 | 11* | -16 | 0
